How the values were obtained:
PA1 cells [1] = assay: Cell cycle analysis; type: cell-based; conditions: 48 h
In short: (§1)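 Cells seeded at 1 × 10^5/well, then treated next day with 10, 50 or 75 nM for 48 h. PI (4 µg/ml) added for 5 min at RT. 10,000 events acquired by flow cytometry.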

A2780 cells [2] = assay: Cell cycle analysis; type: cell-based; conditions: 48 h
In short: as §1

PA1 cells [3] = assay: JC-1 mitochondrial membrane potential assay; type: cell-based; conditions: 10, 50, 75 nM; 48 h
In short: (§2)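 After 48 h test-compound treatment, cells were harvested and resuspended in staining buffer containing JC-1, 20 min in the dark at 37 °C, 5% CO2. Then resuspended in fresh buffer; 10,000 events acquired by flow cytometry. Valinomycin as positive control.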

A2780 cells [4] = assay: JC-1 mitochondrial membrane potential assay; type: cell-based; conditions: 10, 50, 75 nM; 48 h
In short: as §2

PA1 cells [5] = assay: Immunoblotting of apoptosis-related proteins and MMP1; type: cell-based
In short: (§3)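 Treated and control cells lysed in RIPA buffer with protease inhibitors; protein measured by Bradford. 40 µg resolved by SDS-PAGE and transferred to PVDF. Bands probed with antibodies, detected by enhanced chemiluminescence and quantified by densitometry.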

A2780 cells [6] = assay: Immunoblotting of apoptosis-related proteins; type: cell-based
In short: as §3

PA1 cells [7] = assay: Intracellular ROS, H2DCFDA flow cytometry; type: cell-based
In short: (§4)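 Intracellular ROS: 1 × 10^5 cells per 35 mm dish exposed to test compound for 10, 20 and 30 min. Harvested, washed in PBS, stained with H2DCFDA for 30 min and analysed by flow cytometry. H2O2-treated cells as positive control. ROS taken as the histogram shift in median fluorescence intensity versus vehicle control.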

A2780 cells [8] = assay: Intracellular ROS, H2DCFDA flow cytometry; type: cell-based; conditions: 75 nM
In short: as §4

PA1 cells [9] = assay: Spectrometric ROS measurement; type: cell-based
In short: (§5)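 Plate-reader ROS: 20,000 cells/well plated; after 24 h washed in PBS. Incubated 1 h in PBS with 10 µM H2DCFDA plus various test-compound concentrations, with or without 20 mM NAC. Fluorescence read at ex 485/em 535. 200 µM H2O2 as positive control.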

A2780 cells [10] = assay: Spectrometric ROS measurement; type: cell-based
In short: as §5

PA1 cells [11] = assay: Real time PCR of mitochondrial OXPHOS genes; type: cell-based; conditions: 48 h
In short: (§6)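 Total RNA extracted from cells treated with various test-compound concentrations. 2 µg RNA reverse-transcribed to cDNA. qPCR run in triplicate with primers for ND2, CYTB and ATPase 6.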

A2780 cells [12] = assay: Real time PCR of mitochondrial OXPHOS genes; type: cell-based; conditions: 48 h
In short: as §6

PA1 cells [13] = assay: Transwell migration assay; type: cell-based; conditions: 40 nM, 48 h treatment, 5 h migration
In short: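 PA1 cells pretreated with various test-compound concentrations for 48 h, then 1 × 10^5 seeded into 8 µm-pore inserts in serum-free medium, complete medium below, 5 h. Inserts washed in PBS and fixed in 70% ethanol; non-migrated inner cells removed with cotton. Cells stained with 0.2% crystal violet, imaged and quantified by image analysis.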

[14] = system: human breast cancer cell lines (MDA-MB-231, MDA-MB-468, MCF7); assay: MTT assay of human breast cancer cell lines; type: cell-based; conditions: 48 h, read-out: IC50 (cytotoxicity)
MCF7 = assay: MTT assay of human breast cancer cell lines; type: cell-based; conditions: 48 hours
[15] = system: Ehrlich ascites carcinoma (EAC) solid tumor; assay: Antitumor activity in EAC solid tumor mice; type: in vivo, Swiss albino mice
In short: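 EAC cells maintained by intraperitoneal passage in mice every 7 days. Day-7 ascites cells were diluted in PBS, and 1 × 10^6 cells were injected subcutaneously into the thigh. On day 7, caliper-measured tumours were allocated to groups of equal mean size, 5 animals/group, repeated three times (n = 15). Groups: untreated control or test compound 10 mg/kg b.wt i.p. every alternate day. Tumour size and body weight were recorded every alternate day; V = (ab2)/2.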

[16] = system: Ehrlich ascites carcinoma (EAC) solid tumor; assay: Chemopreventive effect in EAC solid tumor mice; type: in vivo, Swiss albino mice
In short: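 Subcutaneous EAC thigh tumour model (1 × 10^6 cells). The treated group got 15 alternate-day doses of test compound (10 mg/kg b.wt) before tumour injection, none at inoculation, then 15 further doses after tumour injection. Compared with untreated controls, n = 5/group. Tumour volume was measured from day 7 after tumour injection, with body weight and physiological parameters. Two independent experiments.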

EAC tumor tissue = assay: Histology; type: in vivo, Swiss albino mice; conditions: ST03 post-treatment
In short: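 Tumour and organs (kidney, liver, spleen) collected at study end and fixed; paraffin sections (10 µm) H&E-stained. PCNA IHC on 5 µm tumour sections: 3% H2O2 in PBS, antigen retrieval by boiling in 10 mM sodium citrate pH 6. Blocked with 5% goat serum/1% BSA for 30 min. Mouse anti-PCNA 1:100 (1 h RT or overnight 4 °C), biotinylated anti-mouse IgG 1:200, streptavidin-HRP 1:1000, DAB-H2O2.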

[17] = Toxicity in experimental animals; type: in vivo, Swiss albino mice
[18] = Bioavailability study, plasma concentration by HPLC-UV; type: in vivo, Swiss albino mice
In short: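 Swiss albino mice, n = 2/group, single oral or i.p. dose: test compound 10 mg/kg b.wt, curcumin 20 mg/kg b.wt. Blood sampled at 5, 10, 15 min and 1, 3, 6, 12, 24 h. Plasma protein-precipitated with an equal volume of acetonitrile. HPLC-UV at 1 mL/min, room temperature, detection 312 nm (test compound) or 369 nm (curcumin). Calibration curve in mouse plasma, 1–100 µM. Mean per time point.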

Solubility in 0.6 N HCl = type: physicochemical
PA-1 cells = assay: Cytotoxicity on ovarian cancer cells compared to curcumin; type: cell-based
A2780 = assay: as above; type: cell-based
[19] = system: various cancer cell lines; conditions: cited from earlier work
tumor = conditions: cited from earlier work
xenograft models = conditions: twice-daily, nude mice; cited from earlier work
PA1 cells [20] = assay: Cell viability assay with ST03 and NAC; type: cell-based; conditions: 20 mM NAC, 20 nM ST03, 24 h
A2780 cells [21] = assay: Cell viability assay with ST03 and NAC; type: cell-based; conditions: 20 mM NAC, 20 nM ST03, 24 h
[22] = Swiss albino, mouse, plasma, ip, 10 mg/kg
[23] = Swiss albino, mouse, plasma, po, 10 mg/kg
[24] = Swiss albino, mouse, plasma, ip, 20 mg/kg
[25] = Swiss albino, mouse, plasma, po, 20 mg/kg

O=C1/C(=C/c2ccccc2Cl)CN(C(=O)C(=O)N2C/C(=C\c3ccccc3Cl)C(=O)/C(=C/c3ccccc3Cl)C2)C/C1=C\c1ccccc1Cl [ST03, 1,2-bis[(3E,5E)-3,5-bis[(2-chlorophenyl)methylene]-4-oxo-1-piperidyl]ethane-1,2-dione]
cells accumulated at the sub G0/G1 stage (PA1 cells [1]; 50 nM): ~70%
cell cycle arrest (PA1 cells [1]; 10, 50, 75 nM): no notable cell cycle arrest
cells accumulated at the sub G0/G1 stage (A2780 cells [2]; 50 nM): ~60%
cell cycle arrest (A2780 cells [2]; 10, 50, 75 nM): no notable cell cycle arrest
JC1 green population (mitochondrial damage) (PA1 cells [3]): increase in the green population
JC1 green population (mitochondrial damage) (A2780 cells [4]): increase in the green population
p53 expression (PA1 cells [5]): upregulation
Bax expression (PA1 cells [5]; 40 nM): increase
Bcl2 expression (PA1 cells [5]; 40 nM): significant decrease
MMP1 expression (PA1 cells [5]; 40 nM): significant decrease
Cytochrome C (PA1 cells [5]; increasing concentrations): increase
p53 expression (A2780 cells [6]): upregulation
Bax expression (A2780 cells [6]; 40 nM): increase
Bcl2 expression (A2780 cells [6]; 40 nM): significant decrease
Cytochrome C (A2780 cells [6]; increasing concentrations): increase
time at which ROS production was induced (PA1 cells [7]; 40 nM): 10 min
time at which ROS production was induced (PA1 cells [7]; 50 nM): ≤ 10 min
time at which the histogram shifted (ROS production) (A2780 cells [8]): 30 min
time to peak ROS levels (PA1 cells [9]; 20 mM ST03 as printed, 20 nM): 1 h
time to peak ROS levels (A2780 cells [10]; 20 mM ST03 as printed, 20 nM): 1 h
transcription of mitochondrially encoded OXPHOS genes (ND2, CYB, Atpase6) (PA1 cells [11]): decrease in the transcription
transcription of mitochondrially encoded OXPHOS genes (ND2, CYB, Atpase6) (A2780 cells [12]): decrease in the transcription
reduction in migration (PA1 cells [13]): 60%
IC50 [14]: 166 to 301 nM
IC50 rank among breast cancer cell lines (MCF7): least IC50
spleen size vs untreated animals ([15]; 10 mg/kg b.wt i.p.): reduction in spleen size
tumor growth vs untreated control ([15]; 10 mg/kg b.wt i.p. every alternate day from day 7, 25 days): significant reduction in tumor growth
dosage sufficient to inhibit tumor growth without adverse systemic toxicity ([15]; 15 doses, tumor allograft): 10 mg/kg
pre and post-treatment compared with post-treatment alone ([16]; 10 mg/kg b.wt): better results than post-treatment alone
tumor growth vs controls ([16]; pre-treatment with 15 alternate doses of 10 mg/kg b.wt, then post-treatment): significant reduction in tumor growth
proliferating cells (PCNA staining) in tumor (EAC tumor tissue): reduction in proliferating cells
tumor cells in H&E stained tumor vs control tissue (EAC tumor tissue): significant reduction of tumor cells
Bcl2 in tumor extract (EAC tumor tissue; western blot): up-regulation
histopathology of kidney, liver and spleen (H&E) ([17]; ST03 post-treatment): no pathological changes
RBC count ([17]; end of study): No significant change
WBC count vs control group ([17]; end of study): increase in the number of WBCs
body weight ([17]; pre- and post-treatment animals, 10 mg/kg b.wt): no notable weight reduction
ALT level ([17]; serum, end of study): No significant change
AST level ([17]; serum, end of study): No significant change
urea level ([17]; serum, end of study): No significant change
Cmax [18, 22]: 98.4 µM
Tmax [18, 22]: 8 h
Cmax [18, 23]: 55.2 µM
Tmax [18, 23]: 2 h
half-life [18, 23]: 3 h
presence in plasma until ([18]; intraperitoneal): > 12 h
presence in plasma until ([18]; oral): > 12 h
bioavailability compared to curcumin ([18]; oral, ST03 10 mg/kg, curcumin 20 mg/kg): ~14 fold
detectable in plasma ([18]; route not given): up to 12 h
solubility (Solubility in 0.6 N HCl): completely soluble
cytotoxicity on PA-1 compared with A2780 (PA-1 cells): better cytotoxicity on PA-1 cells
cytotoxicity relative to curcumin (PA-1 cells): 100 fold
cytotoxicity relative to curcumin (A2780): 100 fold
potency relative to curcumin [19]: ~100 fold
selectivity of toxicity, cancer cells vs normal cells [19]: selectively induces toxicity in cancer cells compared to normal cells

COc1cc(/C=C/C(=O)CC(=O)/C=C/c2ccc(O)c(OC)c2)ccc1O [curcumin, reference compound]
Cmax [18, 24]: 2.7 µM
Tmax [18, 24]: 3 h
Cmax [18, 25]: 13.7 µM
Tmax [18, 25]: 0.25 h
potency range [19]: ~10000 nM
dosage with antitumor activity in vivo (tumor): 800 mg/kg of body weight
effective dosage in xenograft models (xenograft models): 50 mg/kg b.wt

O=C1/C(=C/c2ccccc2)CN(C(=O)C(=O)N2C/C(=C\c3ccccc3)C(=O)/C(=C/c3ccccc3)C2)C/C1=C\c1ccccc1 [1,2-bis[(3E,5E)−3,5-dibenzylidene-4-oxo-1-piperidyl]ethane-1,2-dione, reference compound]
cytotoxic potency compared with curcumin ([19]; multiple cancer cell lines in vitro): greater potency than the parent compound curcumin

CC(=O)N[C@@H](CS)C(=O)O [NAC, N-acetylcysteine, reference compound]
effect of NAC on ST03 induced ROS (PA1 cells [9]; 20 mM NAC with ST03): blocked ST03 induced increase in ROS
effect of NAC on ST03 induced ROS (A2780 cells [10]; 20 mM NAC with ST03): blocked ST03 induced increase in ROS
cell death with ST03 in presence of NAC (PA1 cells [20]): decrease in cell death
cell death with ST03 in presence of NAC (A2780 cells [21]): decrease in cell death

From PMC8607274 (Translational Oncology, 2021)
